Here are results for two molecules from paper PMC12137120 (Nature, 2025).

Substitutions are numbered along the chain they refer to.

Assay [1] has as its system A375 cells. Nature of the assay: Immunoblot of MAPK signalling. In kind it is cell-based, human. The conditions noted are these: BRAF(mut) melanoma cells A375, 30 µM, time course. The procedure, abridged:
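A375 cells got 30 µM test compound and were collected at several time points. They were cleared at 13,000 rpm, 4 °C, 20 min, protein was quantified by BCA, and samples were immunoblotted. Two independent experiments were run.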
(In general: In western blotting, separated proteins are transferred to a membrane and probed.)

The subject of assay [2] is MELJUSO cells. Nature of the assay: Immunoblot of MAPK signalling. In kind it is cell-based, human. A digest of the protocol: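 MELJUSO cells were treated either with increasing doses for 24 h or with 30 µM over a time course. Lysis was in 1% Triton X-100/Tris-HCl pH 7.4/NaCl/EDTA buffer with phosphatase and protease inhibitors, then clearing at 13,000 rpm, 4 °C, 20 min and BCA protein assay. Immunoblots of the time course were quantified by densitometry as pCRAF/CRAF and pERK/ERK. Two independent experiments were run.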

Assay [3] has as its system MELJUSO cells. Nature of the assay: Incucyte 3D cell proliferation. In kind it is cell-based, human. The conditions noted are these: RAS(Q61L) melanoma MELJUSO; twice-a-week treatment, 30 µM. The procedure, abridged:
(§1)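 Cells were seeded in sextuplicate in ultralow-attachment round-bottom plates in 10% FCS medium, spun 3 min at 200g and left 24 h to form spheroids or aggregates. They were dosed with 30 µM test compound or DMSO twice weekly at 37 °C, 5% CO2, and imaged by Incucyte every 6 h for three weeks at ×10. Data are mean ± s.d., n = 6; two independent experiments.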

In assay [4] the target is T1, SHOC2–NRAS(Q61R) (Homo sapiens, UniProt Q9UQ13).
T1 sequence (Q9UQ13 1-582): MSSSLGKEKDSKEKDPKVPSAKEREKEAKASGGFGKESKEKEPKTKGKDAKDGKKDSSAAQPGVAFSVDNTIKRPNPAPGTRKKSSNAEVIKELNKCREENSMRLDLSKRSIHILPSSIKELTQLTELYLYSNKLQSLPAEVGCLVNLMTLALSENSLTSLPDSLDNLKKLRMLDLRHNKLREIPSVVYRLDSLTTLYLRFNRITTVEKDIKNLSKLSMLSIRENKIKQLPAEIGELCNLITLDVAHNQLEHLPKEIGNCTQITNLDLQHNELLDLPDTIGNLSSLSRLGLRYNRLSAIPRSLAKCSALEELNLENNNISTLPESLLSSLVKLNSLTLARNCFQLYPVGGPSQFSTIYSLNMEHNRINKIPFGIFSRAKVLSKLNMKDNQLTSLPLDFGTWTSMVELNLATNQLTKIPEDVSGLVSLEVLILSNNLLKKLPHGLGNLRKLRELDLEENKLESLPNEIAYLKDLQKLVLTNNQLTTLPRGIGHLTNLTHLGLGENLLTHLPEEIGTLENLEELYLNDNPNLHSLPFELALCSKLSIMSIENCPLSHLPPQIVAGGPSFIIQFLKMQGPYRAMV
Nature of the assay: TR-FRET competitive binding assay SHOC2–NRAS Q61R:GTP. The conditions noted are these: versus (R)-5. In general terms: In TR-FRET formats the signal depends on donor and acceptor labels being close together.

Assay [5] deals with T2, SHOC2(G290A)–NRAS(Q61K) (Homo sapiens, UniProt Q9UQ13, G290A).
T2 sequence (Q9UQ13 1-582 G290A): T1 sequence (Q9UQ13 1-582) with G290A
Nature of the assay: SHOC2. The class given is cell-based. The procedure, abridged: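 HEK 293T cells were plated at 20,000 per well and incubated overnight at 37 °C, 5% CO2. They were then transiently transfected with SHOC2(G290A)–SmBiT and LgBiT–NRAS(Q61K) and incubated overnight again. Test compound was added for 4 h as a seven-point 1:3 series from 10 µM […], from stock in DMSO/H2O 90:10. NanoGlo Live substrate (1:60 in phenol-red-free Opti-MEM) was then added.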

In assay [6] the test system is RAS mutant and wild-type cell lines. Nature of the assay: Immunoblot of MAPK signalling in a panel of RAS mutant and wild-type cell lines. In kind it is cell-based, human. The conditions noted are these: 4 h, 30 µM.
Assay [7] concerns the target T3, SHOC2 (80–582) (Homo sapiens, UniProt Q9UQ13).
T3 sequence (Q9UQ13 80-582): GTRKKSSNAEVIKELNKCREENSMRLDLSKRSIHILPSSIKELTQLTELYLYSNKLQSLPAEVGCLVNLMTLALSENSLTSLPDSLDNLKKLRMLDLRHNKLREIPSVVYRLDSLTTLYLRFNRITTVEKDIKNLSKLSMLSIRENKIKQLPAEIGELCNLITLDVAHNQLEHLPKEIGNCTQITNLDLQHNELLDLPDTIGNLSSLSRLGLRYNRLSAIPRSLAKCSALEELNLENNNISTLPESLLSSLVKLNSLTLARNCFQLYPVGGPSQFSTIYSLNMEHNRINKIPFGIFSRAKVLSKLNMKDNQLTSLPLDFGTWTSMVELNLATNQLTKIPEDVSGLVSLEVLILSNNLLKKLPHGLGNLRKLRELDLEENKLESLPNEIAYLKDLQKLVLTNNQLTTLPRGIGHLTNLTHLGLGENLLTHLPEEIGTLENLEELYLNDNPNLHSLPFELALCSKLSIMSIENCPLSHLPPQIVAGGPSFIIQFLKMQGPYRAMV
Nature of the assay: SPR to assess affinity of low-molecular-weight ligands on immobilized SHOC2. In kind it is binding. The conditions noted are these: versus (R)-5.

In assay [8] the target is T4, SHOC2(G290A)–NRAS(Q61R) (Homo sapiens, UniProt Q9UQ13, G290A).
T4 sequence (Q9UQ13 1-582 G290A): T1 sequence (Q9UQ13 1-582) with G290A
Nature of the assay: TR-FRET assay with resistant mutant SHOC2. The class given is binding.

The subject of assay [9] is Mel Juso cell line. Nature of the assay: RNA-seq global transcriptome analysis. The class given is cell-based, human. The conditions noted are these: 4 h and 24 h, 30 µM and 100 µM.
Assay [10] has as its target T5, SHOC2(WT)–NRAS(Q61K) (Homo sapiens, UniProt Q9UQ13).
T5 sequence (Q9UQ13 1-582): T1 sequence (Q9UQ13 1-582)
Nature of the assay: SHOC2–NRAS. In kind it is cell-based. The procedure, abridged: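 Monoclonal HEK 293T lines stably expressed full-length SHOC2–SmBiT with LgBiT–NRAS(Q61K); a SmBiT–128-aa linker–LgBiT line served as control. Cells were kept in DMEM with 10% FCS. 20,000 cells per well were seeded in medium with 0.1% FCS and held 2 h at 37 °C. Test compound was given for 4 h (seven-point 1:3, 30 µM to 40 nM). Medium was then replaced with phenol-red-free Opti-MEM plus NanoGlo Live substrate (1:60). n = 3 biological samples.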

Assay [11] relates to RAS mutant and RAS WT cell lines. Nature of the assay: Incucyte 3D cell proliferation, panel of RAS mutant and RAS WT cell lines. The conditions noted are these: 30 µM. In kind it is cell-based, human. A digest of the protocol: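 For spheroid or aggregate formation, cells were seeded in sextuplicate in ultralow-attachment round-bottom plates in 10% FCS medium, centrifuged 3 min at 200g and left 24 h. They were treated with 30 µM test compound or DMSO at 37 °C, 5% CO2, and imaged on an Incucyte every 6 h for three weeks at ×10.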

Assay [12] has as its system A375 cells. Nature of the assay: Incucyte 3D cell proliferation. In kind it is cell-based, human. The conditions noted are these: BRAF(V600E) melanoma A375; twice-a-week treatment, 30 µM. A digest of the protocol: as §1
Assay [13] has as its system GTP-loaded RAS. Nature of the assay: Active RAS pull-down assay. The class given is cell-based, human. The conditions noted are these: Mel Juso and A375 cells, 30 µM, 2 h and 4 h. The procedure, abridged:
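Cells were treated with 30 µM test compound or DMSO for 2 h and 4 h, then lysed per the kit. 400 µg lysate was rotated with Raf-RBD beads for 1 h at 4 °C. Bound protein was eluted in 2× Laemmli buffer, boiled 5 min at 95 °C and immunoblotted alongside total lysates. Two independent experiments were run.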

As for `CC(C)(C(=O)O)[C@H](NC(=O)Cc1cccc(I)c1)c1ccc2oc(=O)[nH]c2c1` [Compound 6, (R)-3-(2-(3-iodophenyl)acetamido)-2,2-dimethyl-3-(2-oxo-2,3-dihydrobenzo[d]oxazol-5-yl)propanoic acid], in [1], the “pERK or pMEK inhibition” value is “did not show any pERK or pMEK inhibition”. Moreover, the “inhibited CRAF (phospho-S259) levels” value in assay [2] (MELJUSO, 30 µM, time course) is given as “increased levels”. In assay [2] (NRAS(Q61mut) melanoma cells MELJUSO, 24 h increasing doses), the “MEK and ERK phosphorylation” value is recorded as “dose-dependent inhibition”. Moreover, the results for the “3D cell proliferation” value in [3] and in assay [12] were “suppressed the cell proliferation” and “but not of BRAF(V600E)”, respectively. Further, in assay [4], the “fold higher potency in TR-FRET assay” value is 10 fold. Besides, in assay [5], the “activity in SHOC2(G290A)–NRAS(Q61mut) NanoBiT assay” value is reported as “no activity”. Besides, the “MAPK signalling in EGFRΔex19 cells” value in [6] was “only minor effects”. Also, the “MAPK signalling in wild-type RTK/RAS or BRAF(V600E) mutant cell lines” value in [6] is given as “no detectable effect”. Besides, in [6] (Q61L, G12D and G12C mutant conditions), the “MAPK signalling in RAS mutant settings” value is “downregulated MAPK signalling”. The “fold higher potency in SPR assay” value in assay [7] is given as 10 fold. Besides, the “activity in SHOC2(G290A)–NRAS(Q61R) TR-FRET” value in assay [8] was “fully abolish compound 6 activity”. The “transcriptome changes, RAS/MAPK-associated genes” value in [9] was “dose-dependent and time-dependent modulation”. Besides, in assay [10], the “activity in SHOC2(WT)–NRAS(Q61mut) NanoBiT assay” value is given as “selective displacement”. Besides, in [11] (including EGFRΔex19 cells), the “3D proliferation in wild-type RAS settings” value was “none”. Also, the “3D proliferation of RAS mutant models” value in [11] (prolonged treatment) was “anti-proliferative effects”. Moreover, in [13], the “RAS–GTP loading” value is recorded as “unaffected”.
For `CC(C)(C(=O)O)[C@@H](NC(=O)Cc1cccc(I)c1)c1ccc2oc(=O)[nH]c2c1` [Compound 7, (S)-3-(2-(3-iodophenyl)acetamido)-2,2-dimethyl-3-(2-oxo-2,3-dihydrobenzo[d]oxazol-5-yl)propanoic acid], in [6], the “MAPK signalling in all cell models tested” value was “inert”. Besides, the “transcriptome changes, RAS/MAPK-associated genes” value in assay [9] was “no significant changes”. The “activity in SHOC2(WT)–NRAS(Q61mut) NanoBiT assay” value in assay [10] was “no activity”.
